Assay results published in ChEMBL document CHEMBL1137400, “Dopamine/serotonin receptor ligands. 13: Homologization of a benzindoloazecine-type dopamine receptor antagonist modulates the affinities for dopamine D(1)-D(5) receptors” (J Med Chem, 2006).
Calls of active or inactive are those of the source. The rule behind the calls is not given here.

Tests used:
D(1A) dopamine receptor [1] = biological target: T1, D(1A) dopamine receptor (Homo sapiens, UniProt P21728); experiment: Activity at human D1 dopamine receptor expressed in HEK293 cells by calcium fluorescence assay; assay type: functional, cell-based
How it was run: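 Human D1 stably expressed in HEK293 cells. Intracellular Ca2+ was read by fluorescence. Compounds were first checked for any Ca2+ rise on their own, then tested for concentration-dependent suppression of the signal induced by the agonist SKF 38393. Ki was taken from the sigmoidal inhibition curve. Means of three experiments of six values each (±SEM), or of two experiments.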

D(2) dopamine receptor [2] = biological target: T2, D(2) dopamine receptor (Homo sapiens, UniProt P14416); experiment: Activity at human D2L dopamine receptor expressed in HEK293 cells by calcium fluorescence assay; assay type: functional, cell-based
D(1B) dopamine receptor [3] = biological target: T3, D(1B) dopamine receptor (Homo sapiens, UniProt P21918); experiment: Displacement of [3H]SCH 23390 from human D5 dopamine receptor expressed in HEK293 cells; assay type: cell-based
How it was run: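 Radioligand binding with [3H]SCH 23390 on human D5 stably expressed in HEK293 cells, in 96-well format. Incubation 90 min at 27 °C, stopped by rapid filtration. Ki was calculated from IC50 by Cheng-Prusoff. At least two independent experiments, each in triplicate.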

D(1A) dopamine receptor [4] = biological target: T1, D(1A) dopamine receptor; experiment: Displacement of [3H]SCH 23390 from human D1 dopamine receptor expressed in HEK293 cells; assay type: cell-based
How it was run: (§1)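 Human cloned receptors stably expressed: D1 in HEK293 cells with [3H]SCH 23390, and D4.4 in CHO cells with [3H]spiperone. Radioligand displacement was run in 96-well format, incubated 90 min at 27 °C and stopped by rapid filtration. At least two independent experiments, each in triplicate. Ki was calculated from IC50 by Cheng–Prusoff. "No activity" means under 70% displacement at 10^-5 M.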

D(1B) dopamine receptor [5] = biological target: T3, D(1B) dopamine receptor; experiment: Activity at human D5 dopamine receptor expressed in HEK293 cells by calcium fluorescence assay; assay type: functional, cell-based
D(3) dopamine receptor = D(3) dopamine receptor (Homo sapiens, UniProt P35462); experiment: Displacement of [3H]spiperone from human D3 receptor expressed in CHO cells; assay type: cell-based
How it was run: (§2)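 Human D2L or D3 receptors stably expressed in CHO cells; [3H]spiperone displacement in 96-well format. Incubation 90 min at 27 °C, ended by rapid filtration. IC50 was converted to Ki by Cheng-Prusoff. At least two independent experiments, each run in triplicate.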

D(2) dopamine receptor [6] = biological target: T2, D(2) dopamine receptor; experiment: Displacement of [3H]spiperone from human D2L dopamine receptor expressed in CHO cells; assay type: cell-based; how it was run: as §2
D(4) dopamine receptor = biological target: T4, D(4) dopamine receptor (Homo sapiens, UniProt P21917); experiment: (§3) Displacement of [3H]spiperone from human D4 dopamine receptor expressed in CHO cells; assay type: cell-based; how it was run: as §1
T4 sequence (P21917 whole entry): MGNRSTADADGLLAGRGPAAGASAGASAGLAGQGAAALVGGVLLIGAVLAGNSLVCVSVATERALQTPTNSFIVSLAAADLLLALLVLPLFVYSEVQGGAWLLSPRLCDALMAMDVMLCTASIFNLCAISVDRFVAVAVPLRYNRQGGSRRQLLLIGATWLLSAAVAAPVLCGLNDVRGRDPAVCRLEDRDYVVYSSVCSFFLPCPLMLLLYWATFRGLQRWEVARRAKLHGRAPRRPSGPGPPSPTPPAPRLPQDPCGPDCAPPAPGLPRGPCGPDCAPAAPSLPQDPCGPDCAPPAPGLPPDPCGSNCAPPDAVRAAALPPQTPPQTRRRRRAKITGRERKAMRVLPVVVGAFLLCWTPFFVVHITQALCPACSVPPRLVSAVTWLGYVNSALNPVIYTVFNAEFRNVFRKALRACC

[7] = biological target: T5, D(4) dopamine receptor (Homo sapiens) (UniProt P21917); experiment: as §3; assay type: cell-based; how it was run: as §1
T5 sequence (whole entry): T4 sequence (P21917 whole entry)

T1 sequence (P21728 whole entry): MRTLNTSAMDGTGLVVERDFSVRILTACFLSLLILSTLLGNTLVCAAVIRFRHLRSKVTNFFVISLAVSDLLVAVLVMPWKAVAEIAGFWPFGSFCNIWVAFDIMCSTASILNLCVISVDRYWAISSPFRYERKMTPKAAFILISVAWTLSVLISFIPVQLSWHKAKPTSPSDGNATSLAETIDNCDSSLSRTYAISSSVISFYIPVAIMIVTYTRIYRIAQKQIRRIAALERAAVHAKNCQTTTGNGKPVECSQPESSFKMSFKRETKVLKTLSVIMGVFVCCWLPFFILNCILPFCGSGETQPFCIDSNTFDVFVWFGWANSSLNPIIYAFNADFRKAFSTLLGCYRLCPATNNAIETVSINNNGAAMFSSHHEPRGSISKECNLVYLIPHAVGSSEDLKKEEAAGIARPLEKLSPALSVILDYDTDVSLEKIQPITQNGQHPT
T2 sequence (P14416 whole entry): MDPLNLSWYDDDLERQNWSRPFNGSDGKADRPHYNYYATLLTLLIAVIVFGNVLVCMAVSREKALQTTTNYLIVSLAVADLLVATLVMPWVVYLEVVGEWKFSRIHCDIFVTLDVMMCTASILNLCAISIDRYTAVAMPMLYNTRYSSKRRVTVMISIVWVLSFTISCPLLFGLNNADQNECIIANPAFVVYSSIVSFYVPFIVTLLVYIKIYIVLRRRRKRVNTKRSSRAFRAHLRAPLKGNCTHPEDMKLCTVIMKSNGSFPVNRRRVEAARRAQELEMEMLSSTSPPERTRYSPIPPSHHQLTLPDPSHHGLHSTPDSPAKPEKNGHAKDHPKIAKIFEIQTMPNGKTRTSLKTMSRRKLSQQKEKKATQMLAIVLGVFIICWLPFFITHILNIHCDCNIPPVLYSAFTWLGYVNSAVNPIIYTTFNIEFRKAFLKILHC
T3 sequence (P21918 whole entry): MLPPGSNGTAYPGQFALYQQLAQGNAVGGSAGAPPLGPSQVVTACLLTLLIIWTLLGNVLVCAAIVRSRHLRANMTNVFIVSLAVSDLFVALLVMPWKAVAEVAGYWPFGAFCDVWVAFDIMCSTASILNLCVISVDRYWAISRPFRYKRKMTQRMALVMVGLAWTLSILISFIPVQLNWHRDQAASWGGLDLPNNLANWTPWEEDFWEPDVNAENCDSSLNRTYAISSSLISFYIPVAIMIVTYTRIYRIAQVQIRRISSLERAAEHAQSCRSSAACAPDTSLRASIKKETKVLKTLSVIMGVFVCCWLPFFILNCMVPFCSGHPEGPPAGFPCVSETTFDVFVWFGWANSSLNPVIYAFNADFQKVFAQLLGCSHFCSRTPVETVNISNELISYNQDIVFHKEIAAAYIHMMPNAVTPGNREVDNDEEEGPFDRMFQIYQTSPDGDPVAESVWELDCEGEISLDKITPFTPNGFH
D(3) dopamine receptor, sequence (P35462 whole entry): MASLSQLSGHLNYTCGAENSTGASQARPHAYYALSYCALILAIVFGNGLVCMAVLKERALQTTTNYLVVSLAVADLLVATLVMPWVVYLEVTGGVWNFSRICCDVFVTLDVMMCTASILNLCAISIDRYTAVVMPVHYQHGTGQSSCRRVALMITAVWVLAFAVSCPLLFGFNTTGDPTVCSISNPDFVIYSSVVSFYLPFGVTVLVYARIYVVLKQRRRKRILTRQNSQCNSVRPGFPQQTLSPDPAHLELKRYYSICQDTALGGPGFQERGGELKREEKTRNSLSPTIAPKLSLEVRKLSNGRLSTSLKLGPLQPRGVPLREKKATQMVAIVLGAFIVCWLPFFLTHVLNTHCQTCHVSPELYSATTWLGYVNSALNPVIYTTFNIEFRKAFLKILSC

Row | Ki (D(3) dopamine receptor) | Ki (D(4) dopamine receptor) | Activity (D(1A) dopamine receptor [1]) | Activity (D(2) dopamine receptor [2]) | Activity (D(1B) dopamine receptor [3]) | Activity (D(1A) dopamine receptor [4]) | Activity (D(1B) dopamine receptor [5]) | Activity (D(3) dopamine receptor) | Activity (D(2) dopamine receptor [6]) | Activity [7] | SMILES | Ki (D(1A) dopamine receptor [1]) | Ki (D(2) dopamine receptor [2]) | Ki (D(1B) dopamine receptor [3]) | Ki (D(1A) dopamine receptor [4]) | Ki (D(1B) dopamine receptor [5]) | Ki (D(2) dopamine receptor [6])
1 | 521 nM | 184 nM |  |  |  |  |  |  |  |  | CN1CCCc2c([nH]c3ccccc23)Cc2ccccc2CC1 | 304 nM | 38 nM | 92 nM | 163 nM | 71.6 nM | 143 nM
2 |  |  | inactive | inactive | inactive | inactive | inactive | inactive | inactive | inactive | c1ccc2c(c1)CCCN1CCc3c([nH]c4ccccc34)C21 (centres undefined) |  |  |  |  |  | 
3 | 25.9 nM | 108 nM |  |  |  |  |  |  |  |  | CN1CCc2ccccc2Cc2[nH]c3ccccc3c2CC1 |  |  |  |  |  | 
4 |  |  | inactive | inactive | inactive | inactive | inactive | inactive | inactive | inactive | c1ccc2c(c1)CCN1CCCc3c([nH]c4ccccc34)C21 (centres undefined) |  |  |  |  |  | 

Row | SMILES | Ki (D(3) dopamine receptor) | Ki (D(4) dopamine receptor) | Activity (D(1A) dopamine receptor [1]) | Activity (D(2) dopamine receptor [2]) | Activity (D(1B) dopamine receptor [3]) | Activity (D(1A) dopamine receptor [4]) | Activity (D(1B) dopamine receptor [5]) | Activity (D(3) dopamine receptor) | Activity (D(2) dopamine receptor [6]) | Activity [7] | Ki (D(1A) dopamine receptor [1]) | Ki (D(2) dopamine receptor [2]) | Ki (D(1B) dopamine receptor [3]) | Ki (D(1A) dopamine receptor [4]) | Ki (D(1B) dopamine receptor [5]) | Ki (D(2) dopamine receptor [6])
5 | CN1CCCc2ccccc2Cc2[nH]c3ccccc3c2CC1 | 278 nM | 98.4 nM |  |  |  |  |  |  |  |  | 2.8 nM | 1.5 nM | 0.61 nM | 2.2 nM | 2.8 nM | 14.5 nM
